# Published values of several laboratories.
# Target: Broad substrate specificity ATP-binding cassette transporter ABCG2 (ABCG2, Homo sapiens, UniProt Q9UNQ0)
# Residues used in one study (Q9UNQ0 1-655): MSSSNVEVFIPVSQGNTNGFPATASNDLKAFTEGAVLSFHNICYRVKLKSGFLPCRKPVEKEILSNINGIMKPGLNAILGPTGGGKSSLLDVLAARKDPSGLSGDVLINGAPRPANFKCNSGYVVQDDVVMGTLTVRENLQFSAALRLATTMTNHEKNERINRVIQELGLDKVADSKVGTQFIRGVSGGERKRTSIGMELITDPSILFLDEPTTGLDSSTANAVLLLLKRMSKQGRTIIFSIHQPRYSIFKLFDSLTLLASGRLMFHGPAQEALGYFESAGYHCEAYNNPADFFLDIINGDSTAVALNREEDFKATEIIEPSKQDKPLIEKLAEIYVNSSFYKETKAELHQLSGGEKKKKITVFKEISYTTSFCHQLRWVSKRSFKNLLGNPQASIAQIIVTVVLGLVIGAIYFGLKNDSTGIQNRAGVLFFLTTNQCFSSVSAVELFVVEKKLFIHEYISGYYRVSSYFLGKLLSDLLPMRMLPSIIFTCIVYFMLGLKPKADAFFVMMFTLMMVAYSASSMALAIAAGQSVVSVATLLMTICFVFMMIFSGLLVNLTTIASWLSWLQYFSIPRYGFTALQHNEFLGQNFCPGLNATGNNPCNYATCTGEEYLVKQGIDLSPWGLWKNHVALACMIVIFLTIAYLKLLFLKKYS
assay,test system,setting,endpoint,result,SMILES
"transporter uptake, inhibitor",Caco-2,"3 µM, 2 h",inhibition,18%,O=C(O)CSc1nnc(Br)n1-c1ccc(C2CC2)c2ccccc12
"transporter uptake, inhibitor",,,IC50,7.6 µM,CN(CCC(=O)O)C(=O)c1ccc2c(c1)CC[C@@H]1[C@@H]2CC[C@]2(C)C(c3cncc(F)c3)=CC[C@@H]12
ligand displacement,,10 µM,inhibition,~55%,N#C/C(=C/c1cc(Cl)cc(Cl)c1)c1cccnc1
"transporter uptake, inhibitor",Caco-2,"100 µM, 2 h",inhibition,92%,O=c1cc(-c2ccccc2)oc2cc(O)cc(O)c12
,"dog, MDCK-MDR1",,Papp B→A,13.3 ×10⁻⁶ cm/s,C[C@@H](C(=O)N1Cc2c(-c3ccc(C(=O)N4CCCc5ccccc54)cc3)cnn2C[C@@H]1C)c1ccccc1
"transporter uptake, inhibitor",MDCK-II,10 µg/mL,inhibition,13%,CN(C(=O)n1cnc(-c2ccc[n+]([O-])c2)c1)C1CCCCC1
"transporter uptake, inhibitor",,cell membranes,Ki,560 nM,CC(=O)c1cc(C(=O)N[C@@H](C)Cn2ccc(-c3ccc(C#N)c(Cl)c3)n2)[nH]n1
,Caco-2,"1 µM, 2 h, pH 7.4",Papp A→B,5.51 ×10⁻⁶ cm/s,C/C(O)=C(\C#N)C(=O)Nc1ccc(C(F)(F)F)cc1
,"dog, MDCK-MDR1",,Papp B→A,11.9 ×10⁻⁶ cm/s,CC(C)[C@H]1Cn2ncc(-c3ccc(C(=O)N4CCCc5ccccc54)cc3)c2CN1C(=O)Cc1ccccc1
"transporter uptake, inhibitor",,cell membranes,Ki,4000 nM,C=C[C@@H]1C[C@]1(NC(=O)[C@@H]1C[C@@H]2CN1C(=O)[C@H](C(C)(C)C)NC(=O)O[C@@H]1C[C@H]1CCCCCc1nc3ccc(OC)cc3nc1O2)C(=O)NS(=O)(=O)C1CC1
